For data set [1], the target named is T1, Adrenergic receptor alpha-2 (Rattus norvegicus, UniProt P22086+P19328+P22909).
T1 sequence (P22086 whole entry): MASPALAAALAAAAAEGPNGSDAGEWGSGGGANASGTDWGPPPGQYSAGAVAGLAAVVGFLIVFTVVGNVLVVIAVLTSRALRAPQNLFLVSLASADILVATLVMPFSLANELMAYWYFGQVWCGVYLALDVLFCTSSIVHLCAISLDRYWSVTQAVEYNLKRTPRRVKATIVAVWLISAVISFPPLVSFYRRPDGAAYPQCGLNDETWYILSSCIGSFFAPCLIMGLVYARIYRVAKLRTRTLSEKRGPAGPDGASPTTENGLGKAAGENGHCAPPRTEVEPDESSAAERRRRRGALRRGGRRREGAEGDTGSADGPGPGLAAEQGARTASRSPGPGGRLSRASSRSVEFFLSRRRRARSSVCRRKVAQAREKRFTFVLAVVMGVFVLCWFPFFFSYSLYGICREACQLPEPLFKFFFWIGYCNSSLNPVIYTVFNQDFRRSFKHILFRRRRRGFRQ
T1 sequence (P19328 whole entry): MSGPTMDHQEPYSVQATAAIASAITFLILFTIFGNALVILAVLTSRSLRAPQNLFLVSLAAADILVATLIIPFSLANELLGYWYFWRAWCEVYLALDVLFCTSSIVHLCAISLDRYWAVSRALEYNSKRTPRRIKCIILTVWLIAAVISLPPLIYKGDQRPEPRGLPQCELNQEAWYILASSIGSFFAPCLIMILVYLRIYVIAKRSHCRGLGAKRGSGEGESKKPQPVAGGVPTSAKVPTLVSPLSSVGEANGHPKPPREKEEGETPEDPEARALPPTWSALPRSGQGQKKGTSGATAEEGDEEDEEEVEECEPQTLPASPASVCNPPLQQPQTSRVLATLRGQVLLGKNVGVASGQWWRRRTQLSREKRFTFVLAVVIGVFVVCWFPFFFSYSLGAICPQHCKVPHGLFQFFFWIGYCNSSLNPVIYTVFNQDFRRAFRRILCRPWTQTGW
T1 sequence (P22909 whole entry): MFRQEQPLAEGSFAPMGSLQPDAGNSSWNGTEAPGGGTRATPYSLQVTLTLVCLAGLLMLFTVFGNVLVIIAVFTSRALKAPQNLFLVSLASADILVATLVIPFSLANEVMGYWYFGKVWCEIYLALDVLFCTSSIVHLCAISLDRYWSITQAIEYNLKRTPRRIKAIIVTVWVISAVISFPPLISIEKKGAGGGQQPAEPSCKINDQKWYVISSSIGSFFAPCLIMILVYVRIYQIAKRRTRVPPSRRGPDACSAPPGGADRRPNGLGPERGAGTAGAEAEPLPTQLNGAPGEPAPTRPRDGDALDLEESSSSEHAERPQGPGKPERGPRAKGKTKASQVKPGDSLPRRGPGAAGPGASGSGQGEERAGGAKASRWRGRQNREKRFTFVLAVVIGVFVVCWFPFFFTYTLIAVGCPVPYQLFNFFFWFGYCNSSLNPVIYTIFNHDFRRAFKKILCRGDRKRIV
In words: Displacement of [3H]clonidine from alpha-2 adrenergic receptor in Sprague-Dawley rat cortex. Put shortly:
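Male rat cortex homogenised in ice-cold 50 mM Tris/HCl (pH 7.7 at 25 °C), washed by three 50,000 × g spins. Membranes incubated with [3H]clonidine (final 2.0 nM) and 5 test concentrations over a 16-fold range, 25 °C for 30 min. Bound ligand collected by vacuum filtration onto GF/B filters and counted by scintillation. Nonspecific binding defined with 2 μM phentolamine. Run in quadruplicate; IC50 by log-probit, Ki by Cheng-Prusoff.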
(In general: Loss of bound radioactivity is the signal in a displacement assay; it reports binding, not function.)

A short description of data set [2]: Dissociation constant, pKa of the compound. Format: physicochemical.
Data set [3] has as its target T2, Phenylethanolamine N-methyltransferase (Homo sapiens, UniProt P11086).
T2 sequence (P11086 whole entry): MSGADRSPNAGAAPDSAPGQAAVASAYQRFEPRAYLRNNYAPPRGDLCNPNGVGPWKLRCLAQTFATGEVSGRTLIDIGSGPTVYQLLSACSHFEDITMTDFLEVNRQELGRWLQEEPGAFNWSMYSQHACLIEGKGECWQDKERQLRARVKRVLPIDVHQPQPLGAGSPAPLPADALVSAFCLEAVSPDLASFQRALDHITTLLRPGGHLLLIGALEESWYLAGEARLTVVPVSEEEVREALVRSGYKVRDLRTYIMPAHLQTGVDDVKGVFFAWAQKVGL
The data set can be described thus: Binding affinity to human PNMT.

A value given as a limit tells only on which side of the number the result lay.

Usually Ki stands for the dissociation constant of the complex between target and ligand, obtained from inhibition or displacement. In general, pKa refers to the negative logarithm of the acid dissociation constant. Low readings indicate a stronger acid or weaker base, high ones a weaker acid or stronger base. Consider `O=[N+]([O-])c1ccc2c(c1)CNC(C(F)F)C2` (racemic), for which the Ki in data set [1] was over 1000 µM. For the same compound, in data set [2], the pKa was determined as 5.83.

The compound `N#Cc1ccc2c(c1)CNC(C(F)F)C2` (racemic) showed a Ki in data set [1] of over 1000 µM. Still for that read-out and setting: then `COCCCNS(=O)(=O)c1ccc2c(c1)CNC(C(F)(F)F)C2` (racemic), with over 1000 µM; and `CS(=O)(=O)c1ccc2c(c1)CNC(C(F)F)C2` (racemic), with 2500 µM.

With `CCCCNS(=O)(=O)c1ccc2c(c1)CNC(C(F)F)C2` (racemic), the Ki in data set [1] is over 1000 µM.

In data set [1], `FC(F)C1Cc2ccc(C(F)(F)F)cc2CN1` (racemic) came in with an inhibition constant Ki of 190 µM.

In the case of `FC(F)C1Cc2ccc(I)cc2CN1` (racemic), the Ki in data set [1] is over 1000 µM. For `O=[N+]([O-])c1ccc(NS(=O)(=O)c2ccc3c(c2)CNC(C(F)(F)F)C3)cc1` (racemic), the Ki in data set [3] is 110 µM; in data set [1], over 1000 µM. In data set [1], `O=S(=O)(NCC(F)(F)F)c1ccc2c(c1)CNC(C(F)F)C2` (racemic) had a Ki of over 1000 µM. In data set [1], `COCCCNS(=O)(=O)c1ccc2c(c1)CNC(C(F)F)C2` (racemic) returned a Ki of over 1000 µM.

With `O=[N+]([O-])c1ccc(NS(=O)(=O)c2ccc3c(c2)CNC(C(F)F)C3)cc1` (racemic), in data set [1], the inhibitory constant (Ki) was over 1000 µM.

The compound `O=S(=O)(Nc1ccc(Cl)cc1)c1ccc2c(c1)CNC(C(F)(F)F)C2` (racemic) registered a Ki in data set [1] of over 1000 µM.

`O=S(=O)(Nc1ccc(Cl)cc1)c1ccc2c(c1)CNC(C(F)F)C2` (racemic) returned a Ki in data set [1] of over 1000 µM.

`FC(F)C1Cc2ccccc2CN1` (racemic) yielded a Ki in data set [1] of 150 µM. In addition, the pKa in data set [2] came to 6.42. For `FC(F)C1Cc2ccc(Br)cc2CN1` (racemic) the same measures were 230 µM and 6.12. For `CCNS(=O)(=O)c1ccc2c(c1)CNC(C(F)F)C2` (racemic), the Ki in data set [1] is over 1000 µM. On the same count and under the same terms, then `CCCNS(=O)(=O)c1ccc2c(c1)CNC(C(F)F)C2` (racemic), with over 1000 µM; and `NS(=O)(=O)c1ccc2c(c1)CNC(C(F)F)C2` (stereo not drawn), with over 1000 µM; and `O=S(=O)(NCC(F)(F)F)c1ccc2c(c1)CNC(C(F)(F)F)C2` (racemic), with over 1000 µM.

The record behind these values is ChEMBL document CHEMBL1147671, “Application of the Goldilocks effect to the design of potent and selective inhibitors of phenylethanolamine N-methyltransferase: balancing pKa and steric effects in the optimization of 3-methyl-1,2,3,4-tetrahydroisoquinoline inhibitors by beta-fluorination” (J Med Chem, 2006).
